Legend:
Type in all cases: functional
Details in all cases: read-out: GI
M14 = assay: Antiproliferative activity against human M14 cells assessed as cell growth inhibition at 10 uM incubated for 48 hrs by SRB assay relative to control
Summary of the method: (§1)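 Cells plated in 96-well plates at […] cells/well and preincubated 24 h at 37 °C, 5% CO2. Time-zero plates were TCA-fixed. Compound was diluted in medium with 50 µg/mL gentamicin and cells exposed for 48 h. Adherent cells fixed with 10% final TCA; suspension cells with 16% final TCA. Plates stained with 0.4% SRB in 1% acetic acid, dye solubilized in 10 mM Trizma, absorbance read at 515 nm. Percent growth calculated against time-zero and control.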

TK-10 = assay: Antiproliferative activity against human TK-10 cells assessed as cell growth inhibition at 10 uM incubated for 48 hrs by SRB assay relative to control
Summary of the method: (§2)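 Cells pre-incubated 24 h at 37°C, 5% CO2, then exposed to compound (DMSO stock diluted in medium with 50 µg/mL gentamicin) for 48 h. Adherent cells fixed with cold TCA (final 10%, 60 min, 4°C); suspension cells fixed with 16% TCA final. Stained with 0.4% SRB in 1% acetic acid for 10 min, dye solubilized in 10 mM Trizma base, absorbance read at 515 nm. Growth calculated against time-zero and untreated control plates.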

SK-OV-3 = assay: Antiproliferative activity against human SK-OV-3 cells assessed as cell growth inhibition at 10 uM incubated for 48 hrs by SRB assay relative to control; summary of the method: as §1
BT-549 = assay: Antiproliferative activity against human BT-549 cells assessed as cell growth inhibition at 10 uM incubated for 48 hrs by SRB assay relative to control
SK-MEL-2 = assay: Antiproliferative activity against human SK-MEL-2 cells assessed as cell growth inhibition at 10 uM incubated for 48 hrs by SRB assay relative to control; summary of the method: as §1
Malme-3M = assay: Antiproliferative activity against human Malme-3M cells assessed as cell growth inhibition at 10 uM incubated for 48 hrs by SRB assay relative to control
IGROV-1 = assay: Antiproliferative activity against human IGROV-1 cells assessed as cell growth inhibition at 10 uM incubated for 48 hrs by SRB assay relative to control
CAKI-1 = assay: Antiproliferative activity against human CAKI-1 cells assessed as cell growth inhibition at 10 uM incubated for 48 hrs by SRB assay relative to control
OVCAR-3 = assay: Antiproliferative activity against human OVCAR-3 cells assessed as cell growth inhibition at 10 uM incubated for 48 hrs by SRB assay relative to control; summary of the method: as §1
SK-MEL-28 = assay: Antiproliferative activity against human SK-MEL-28 cells assessed as cell growth inhibition at 10 uM incubated for 48 hrs by SRB assay relative to control; summary of the method: as §1
HCC 2998 = assay: Antiproliferative activity against human HCC 2998 cells assessed as cell growth inhibition at 10 uM incubated for 48 hrs by SRB assay relative to control
NCI-H522 = assay: Antiproliferative activity against human NCI-H522 cells assessed as cell growth inhibition at 10 uM incubated for 48 hrs by SRB assay relative to control; summary of the method: as §1
KM12 = assay: Antiproliferative activity against human KM12 cells assessed as cell growth inhibition at 10 uM incubated for 48 hrs by SRB assay relative to control; summary of the method: as §1
HL-60(TB) = assay: Antiproliferative activity against human HL-60(TB) cells assessed as cell growth inhibition at 10 uM incubated for 48 hrs by SRB assay relative to control
Summary of the method: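 Cells were plated at […] cells/well and preincubated 24 h at 37°C, 5% CO2, with time-zero plates TCA-fixed. Compound was diluted from DMSO stock in medium with 50 µg/mL gentamicin, then exposed for 48 h. Settled suspension cells were fixed with 80% TCA (final 16%), stained with 0.4% SRB and solubilized in 10 mM Trizma, A515. Growth was taken relative to Tz and control.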

NCI-H322M = assay: Antiproliferative activity against human NCI-H322M cells assessed as cell growth inhibition at 10 uM incubated for 48 hrs by SRB assay relative to control
CCRF-CEM = assay: Antiproliferative activity against human CCRF-CEM cells assessed as cell growth inhibition at 10 uM incubated for 48 hrs by SRB assay relative to control; summary of the method: as §1
HCT-15 = assay: Antiproliferative activity against human HCT-15 cells assessed as cell growth inhibition at 10 uM incubated for 48 hrs by SRB assay relative to control
OVCAR-5 = assay: Antiproliferative activity against human OVCAR-5 cells assessed as cell growth inhibition at 10 uM incubated for 48 hrs by SRB assay relative to control; summary of the method: as §1
MCF7 = assay: Antiproliferative activity against human MCF7 cells assessed as cell growth inhibition at 10 uM incubated for 48 hrs by SRB assay relative to control
MOLT-4 = assay: Antiproliferative activity against human MOLT-4 cells assessed as cell growth inhibition at 10 uM incubated for 48 hrs by SRB assay relative to control
U-251 = assay: Antiproliferative activity against human U-251 cells assessed as cell growth inhibition at 10 uM incubated for 48 hrs by SRB assay relative to control; summary of the method: as §2
SF-295 = assay: Antiproliferative activity against human SF-295 cells assessed as cell growth inhibition at 10 uM incubated for 48 hrs by SRB assay relative to control; summary of the method: as §1
DU-145 = assay: Antiproliferative activity against human DU-145 cells assessed as cell growth inhibition at 10 uM incubated for 48 hrs by SRB assay relative to control
SN12C = assay: Antiproliferative activity against human SN12C cells assessed as cell growth inhibition at 10 uM incubated for 48 hrs by SRB assay relative to control
ACHN = assay: Antiproliferative activity against human ACHN cells assessed as cell growth inhibition at 10 uM incubated for 48 hrs by SRB assay relative to control
OVCAR-8 = assay: Antiproliferative activity against human OVCAR-8 cells assessed as cell growth inhibition at 10 uM incubated for 48 hrs by SRB assay relative to control
PC-3 = assay: Antiproliferative activity against human PC-3 cells assessed as cell growth inhibition at 10 uM incubated for 48 hrs by SRB assay relative to control
SK-MEL-5 = assay: Antiproliferative activity against human SK-MEL-5 cells assessed as cell growth inhibition at 10 uM incubated for 48 hrs by SRB assay relative to control; summary of the method: as §1
MDA-MB-468 = assay: Antiproliferative activity against human MDA-MB-468 cells assessed as cell growth inhibition at 10 uM incubated for 48 hrs by SRB assay relative to control
RPMI-8226 = assay: Antiproliferative activity against human RPMI-8226 cells assessed as cell growth inhibition at 10 uM incubated for 48 hrs by SRB assay relative to control
Hs-578T = assay: Antiproliferative activity against human Hs-578T cells assessed as cell growth inhibition at 10 uM incubated for 48 hrs by SRB assay relative to control; summary of the method: as §1
RXF 393 = assay: Antiproliferative activity against human RXF 393 cells assessed as cell growth inhibition at 10 uM incubated for 48 hrs by SRB assay relative to control; summary of the method: as §1

Row | SMILES | inhibition of growth at 10 µM (M14) | inhibition of growth at 10 µM (TK-10) | inhibition of growth at 10 µM (SK-OV-3) | inhibition of growth at 10 µM (BT-549) | inhibition of growth at 10 µM (SK-MEL-2) | inhibition of growth at 10 µM (Malme-3M) | inhibition of growth at 10 µM (IGROV-1) | inhibition of growth at 10 µM (CAKI-1) | inhibition of growth at 10 µM (OVCAR-3) | inhibition of growth at 10 µM (SK-MEL-28) | inhibition of growth at 10 µM (HCC 2998) | inhibition of growth at 10 µM (NCI-H522) | inhibition of growth at 10 µM (KM12) | inhibition of growth at 10 µM (HL-60(TB)) | inhibition of growth at 10 µM (NCI-H322M) | inhibition of growth at 10 µM (CCRF-CEM) | inhibition of growth at 10 µM (HCT-15) | inhibition of growth at 10 µM (OVCAR-5) | inhibition of growth at 10 µM (MCF7) | inhibition of growth at 10 µM (MOLT-4) | further results
1 | Cc1nc2c(cnn2-c2ccccc2)c(=O)n1-c1ccc(N2C(=O)c3ccccc3C2=O)cc1 | < 15% | < 15% | < 15% | < 15% | < 15% | < 15% | < 15% | < 15% | < 15% | < 15% | < 15% | < 15% | < 15% | < 15% | < 15% | < 15% | < 15% | < 15% | < 15% | < 15% | inhibition of growth at 10 µM (U-251): < 15%; inhibition of growth at 10 µM (SF-295): < 15%; inhibition of growth at 10 µM (DU-145): < 15%; inhibition of growth at 10 µM (SN12C): < 15%; inhibition of growth at 10 µM (ACHN): < 15%; inhibition of growth at 10 µM (OVCAR-8): < 15%; inhibition of growth at 10 µM (PC-3): < 15%; inhibition of growth at 10 µM (SK-MEL-5): < 15%; inhibition of growth at 10 µM (MDA-MB-468): < 15%; inhibition of growth at 10 µM (RPMI-8226): < 15%; inhibition of growth at 10 µM (Hs-578T): < 15%; inhibition of growth at 10 µM (RXF 393): < 15%
2 | Cc1ccc(C(=O)Nc2ccc(-n3c(C)nc4c(cnn4-c4ccccc4)c3=O)cc2)cc1 | 26.8% | 17.7% | < 15% | 40.8% | 21.7% | 32.3% | 28.4% | 27.6% | < 15% | 19.3% | < 15% | 28.8% | 22.5% | 48.6% | < 15% | 53.7% | 24.6% | < 15% | 52.2% | 65.7% | inhibition of growth at 10 µM (U-251): < 15%; inhibition of growth at 10 µM (SF-295): 49.4%; inhibition of growth at 10 µM (DU-145): 15.1%; inhibition of growth at 10 µM (SN12C): 26.7%; inhibition of growth at 10 µM (ACHN): 38.2%; inhibition of growth at 10 µM (OVCAR-8): 23.2%; inhibition of growth at 10 µM (PC-3): 28.4%; inhibition of growth at 10 µM (SK-MEL-5): 93%; inhibition of growth at 10 µM (MDA-MB-468): 78.9%; inhibition of growth at 10 µM (RPMI-8226): 41.6%; inhibition of growth at 10 µM (Hs-578T): 15.2%; inhibition of growth at 10 µM (RXF 393): < 15%

Reference: ChEMBL document CHEMBL5356993, “Novel pyrazolo[3,4-d]pyrimidine derivatives: design, synthesis, anticancer evaluation, VEGFR-2 inhibition, and antiangiogenic activity” (RSC Med Chem, 2023)
